Assay results as given in ChEMBL document CHEMBL2203173 (J Med Chem, 2012).
Active and inactive are the calls of the source. The rule behind the calls is not given here.

Legend:
MRC5 = assay: Antiproliferative activity at human MRC5 cells after 72 hrs by MTT assay; assay type: functional, cell-based; details: MRC5, 72 h
SK-N-MC [1] = assay: Inhibition to 59Fe uptake from 59Fe-transferrin in human SK-N-MC cells at 25 uM after 3 hrs; assay type: functional; set-up: scale not given: the % may be the effect or the level left
Summary of the method: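 SK-N-MC cells labeled with 59Fe-transferrin (0.75 μM) for 3 h/37 °C with or without chelators (25 μM). Cells washed four times on ice with ice-cold PBS. Internalized 59Fe separated with Pronase (1 mg/mL) and expressed as % of control. Mean ± SD of three experiments.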

DMS-53 [2] = assay: Antiproliferative activity at human DMS53 cells after 72 hrs by MTT assay; assay type: functional, cell-based; details: Homo sapiens, DMS-53, 72 h
SK-N-MC [3] = assay: Induction of 59Fe mobilization in human SK-N-MC cells at 25 uM after 3 hrs by gamma-scintillation counter; assay type: functional
Summary of the method: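 SK-N-MC cells prelabeled with 59Fe-transferrin (0.75 μM) for 3 h/37 °C, then washed four times on ice with ice-cold PBS. Cells reincubated with or without chelators (25 μM) for 3 h/37 °C. Released 59Fe given as % of cellular 59Fe. Mean ± SD of three experiments.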

A549 = assay: Antiproliferative activity at human A549 cells after 72 hrs by MTT assay; assay type: functional, cell-based; details: Homo sapiens, A549, 72 h
DMS-53 [4] = assay: Antitumor activity against human DMS53 cell xenografted BALB/c nu/nu mouse assessed as reduction in tumor volume at 7.5 mg/kg, po administered for 3 times a week measured after 20 days (reference value: 997 155 mm'3); assay type: functional, organism-based; set-up: dose 7.5 mg/kg
Summary of the method: (§1)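 DMS-53 xenograft nude mice gavaged 3 times/week with agent in 30% propylene glycol/saline or with vehicle alone. Net tumor volume followed for 20 days; the study ended when control tumors neared the 1000 mm3 ethical limit. Tumors excised and wet-weighed on day 20. n = 6–11 mice/condition, mean ± SD.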

DMS-53 [5] = assay: Antitumor activity against human DMS53 cells xenografted in BALB/c nu/nu mouse assessed as reduction of tumor volume at 6 mg/kg, iv administered for 5 days a week measured after 21 days (RVb = 922 94 mm'3); assay type: functional, organism-based; set-up: dose 6 mg/kg
Summary of the method: (§2)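 Nude mice bearing DMS-53 xenografts began dosing once tumors reached 100 mm3. Agents given iv by tail vein 5 days/week in vehicle of 30% propylene glycol/saline, with vehicle controls. Net tumor volume followed for 21 days. Mice sacrificed on day 21 and tumors excised and wet-weighed.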

DMS-53 [6] = assay: Antitumor activity against human DMS53 cells xenografted in BALB/c nu/nu mouse assessed as reduction of tumor volume at 3 mg/kg, iv administered for 5 days a week measured after 21 days (RVb = 922 94 mm'3); assay type: functional, organism-based; set-up: dose 3 mg/kg; summary of the method: as §2
DMS-53 [7] = assay: Antitumor activity against human DMS53 cell xenografted BALB/c nu/nu mouse assessed as reduction in tumor volume at 10 mg/kg, po administered for 3 times a week measured after 20 days (reference value: 997 155 mm'3); assay type: functional, organism-based; set-up: dose 10 mg/kg; summary of the method: as §1
SK-N-MC [8] = assay: Antiproliferative activity at human SK-N-MC cells after 72 hrs by MTT assay; assay type: functional, cell-based

Row | SMILES | IC50 (A549) [µM] | IC50 (SK-N-MC [8]) [µM] | IC50 (DMS-53 [2]) [µM] | further results
1 | CC(=O)N(O)CCCCCNC(=O)CCC(=O)N(O)CCCCCNC(=O)CCC(=O)N(O)CCCCCN [DEFEROXAMINE] | 7.5 |  | 10 | IC50 (MRC5): > 10 µM; Activity (SK-N-MC [1]): 84%; Activity (SK-N-MC [3]): 15.2%
2 | Nc1ccn([C@@H]2O[C@H](CO)[C@@H](O)C2(F)F)c(=O)n1 [GEMCITABINE] | 0.02 |  | 0.009 | 
3 | CCN(C)C(=S)NN=C(c1ccccn1)c1ccccn1 |  |  |  | Activity (DMS-53 [4]): Active; Activity (DMS-53 [5]): Active; Activity (DMS-53 [6]): Active; Activity (DMS-53 [7]): Active
4 | CNC(=S)N/N=C(\c1ccccc1)c1ccccn1 |  | 0.018 |  | 
5 | COc1cc([C@@H]2c3cc4c(cc3[C@@H](O[C@@H]3O[C@@H]5CO[C@@H](C)O[C@H]5[C@H](O)[C@H]3O)[C@H]3COC(=O)[C@H]23)OCO4)cc(OC)c1O [ETOPOSIDE] | 0.8 |  | 1.5 | 

Further lines, with some results ahead:

Row | IC50 (A549) [µM] | IC50 (SK-N-MC [8]) [µM] | SMILES | IC50 (DMS-53 [2]) [µM] | further results
6 |  | 0.006 | CCN(C)C(=S)N/N=C(\c1ccccc1)c1ccccn1 |  | 
7 |  | 0.01 | CCN(C(=S)NN=C(c1ccccn1)c1ccccn1)c1ccccc1 |  | 
